In ChEMBL document CHEMBL1122255, “Synthesis and receptor binding studies relevant to the neuroleptic activities of some 1-methyl-4-piperidylidene-9-substituted-pyrrolo[2,1-b][3]benzazepine derivatives” (J Med Chem, 1983):

What was measured:
[1] = molecular target: T1, Alpha-2A adrenergic receptor (Bos taurus, UniProt Q28838); assay: Displacement of [3H]- clonidine radioligand binding at the alpha-2 adrenergic receptor binding site of calf cerebral cortex; assay type: tissue-based
T1 sequence (Q28838 whole entry): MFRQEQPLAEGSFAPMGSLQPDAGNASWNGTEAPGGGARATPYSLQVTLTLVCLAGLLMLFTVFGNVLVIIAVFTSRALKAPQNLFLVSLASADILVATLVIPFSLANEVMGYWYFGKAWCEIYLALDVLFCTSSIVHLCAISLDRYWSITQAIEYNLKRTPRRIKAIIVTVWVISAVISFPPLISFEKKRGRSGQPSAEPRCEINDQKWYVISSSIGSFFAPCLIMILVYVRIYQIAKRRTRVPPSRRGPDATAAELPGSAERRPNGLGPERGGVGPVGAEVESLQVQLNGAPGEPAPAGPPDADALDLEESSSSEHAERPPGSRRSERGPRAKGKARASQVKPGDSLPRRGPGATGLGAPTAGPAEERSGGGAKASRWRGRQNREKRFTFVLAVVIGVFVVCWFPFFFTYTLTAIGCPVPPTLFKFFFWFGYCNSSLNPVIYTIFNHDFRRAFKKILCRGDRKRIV
Method in brief: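 Calf cerebral cortex membranes were incubated with [3H]clonidine (23 Ci/mmol) at 0.2 nM and 3–5 triplicate test concentrations. Nonspecific binding was defined with 100 nM clonidine. Bound ligand was isolated by rapid filtration and counted by liquid scintillation. IC50 for displacing specific binding came from percent inhibition–concentration data by regression.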

[2] = molecular target: Muscarinic acetylcholine receptor; assay: Displacement of [3H]- QNB binding at the muscarinic-cholinergic binding site of rat brain S1
[3] = molecular target: T2, Alpha-1A adrenergic receptor (Bos taurus, UniProt P18130); assay: Displacement of [3H]- prazosin radioligand binding at the alpha 1-adrenergic binding site of calf cerebral cortex; assay type: tissue-based
T2 sequence (P18130 whole entry): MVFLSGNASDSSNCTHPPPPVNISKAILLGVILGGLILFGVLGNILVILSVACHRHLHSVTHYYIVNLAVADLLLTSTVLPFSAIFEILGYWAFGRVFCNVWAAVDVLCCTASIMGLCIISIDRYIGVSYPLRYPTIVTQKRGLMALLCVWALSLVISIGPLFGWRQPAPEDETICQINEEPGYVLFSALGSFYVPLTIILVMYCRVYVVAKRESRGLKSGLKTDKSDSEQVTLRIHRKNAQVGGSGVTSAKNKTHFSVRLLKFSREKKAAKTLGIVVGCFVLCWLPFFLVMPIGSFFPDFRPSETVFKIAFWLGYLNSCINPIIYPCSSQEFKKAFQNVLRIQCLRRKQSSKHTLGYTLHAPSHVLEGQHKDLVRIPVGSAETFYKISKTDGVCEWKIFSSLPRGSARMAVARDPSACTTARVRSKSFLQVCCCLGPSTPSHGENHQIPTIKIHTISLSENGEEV

| Compound | Ki [1] [nM] | Ki [2] [nM] | Ki [3] [nM] |
| --- | --- | --- | --- |
| CN1CCC(=C2c3cc(C(=O)O)ccc3C=Cn3cccc32)CC1 | 77000 | 9800 | 1200 |
| CN1CCC(=C2c3cc(C#N)ccc3CCn3cccc32)CC1 | 2050 | 270 | – |
| CN1CCC(=C2c3cc(C#N)ccc3C=Cn3cccc32)CC1 | 1030 | 21 | 30 |
| CN1CCC(=C2c3ccccc3CCn3cccc32)CC1 | 730 | 49 | 130 |
| CN1CCC(=C2c3cc(C(=O)O)ccc3CCn3cccc32)CC1 | – | > 50000 | – |
| CN1CCC(=C2c3ccccc3C=Cc3ccccc32)CC1 [CYPROHEPTADINE] | – | 4 | – |

More lines, in order of falling Ki [1], values ahead:

| Ki [1] [nM] | Ki [2] [nM] | Ki [3] [nM] | Compound |
| --- | --- | --- | --- |
| 600 | 48 | 80 | CN1CCC(=C2c3cc(Cl)ccc3CCn3cccc32)CC1 |
| 430 | 60 | 44 | CN1CCC(=C2c3cc(Br)ccc3CCn3cccc32)CC1 |
| 330 | 250 | 36 | CN1CCC(=C2c3cc(SC(F)(F)F)ccc3CCn3cccc32)CC1 |
| 310 | 20 | 20 | CN1CCC(=C2c3cc(Cl)ccc3C=Cn3cccc32)CC1 |
| 230 | 88 | 13 | CN1CCC(=C2c3cc(SC(F)(F)F)ccc3C=Cn3cccc32)CC1 |
| 226 | 14.5 | 29 | CN1CCC(=C2c3ccccc3C=Cn3cccc32)CC1 |
| 210 | 18 | 19 | CN1CCC(=C2c3cc(Br)ccc3C=Cn3cccc32)CC1 |
